Test results: ChEMBL document CHEMBL1944531, “In silico assay for assessing phospholipidosis potential of small druglike molecules: training, validation, and refinement using several data sets” (J Med Chem, 2012)

Assay: Induction of phospholipidosis in bovine corneal fibroblasts assessed as lamellar inclusion bodies after 72 hrs by light microscopy
Set-up: species or system Bos taurus, Cornea
Conditions: cattle, corneal fibroblast

Compound	Activity
CN(C(=O)C(C)(C)c1cc(C(F)(F)F)cc(C(F)(F)F)c1)c1cnc(NCCO)cc1-c1ccccc1Cl	Non-toxic
CCN(CCO)CCCCOc1ccc2c(-c3ccc(Br)cc3)nsc2c1	Toxic
CC(C)CC(N(C)C)C1(c2ccc(Cl)cc2)CCC1.Cl (centres undefined)	Toxic
Cc1c(Cl)ccc2c1N1[C@H](CNC[C@H]1C)C2	Toxic
CC(OCC1CC1)c1ccc2c(n1)N1[C@@H](CNC[C@H]1C)C2 (some centres undefined)	Toxic
COc1cc(F)c(C(OC)C(=O)NCc2ccc(C(=N)N)cc2)c(F)c1.Cl (centres undefined)	Non-toxic
CCO[C@@H](C)c1ccc2c(n1)N1[C@@H](CNC[C@H]1C)C2.Cl	Non-toxic
COc1ccc(C2CCOCC2)c2sc(NC(=O)N(C)C3CCN(C)CC3)nc12	Toxic
CS(=O)(=O)O.Cc1cc(-c2cnccn2)nn1CCC(C)(C)NCC(=O)N1CCC[C@H]1C#N	Non-toxic
CC(C)COc1ccc(S(C)(=O)=O)cc1C(=O)N1Cc2cnc(C(F)(F)F)cc2C1	Non-toxic
COc1cc(-c2nc(N)c(CN)c(-c3ccc(Cl)cc3Cl)n2)cc(OC)c1OC	Toxic
CC(C)(CCn1cnc(-c2cccnc2)c1)NCC(=O)N1CCC[C@H]1C#N.CS(=O)(=O)O	Non-toxic
COc1ccc(S(=O)(=O)N(c2ccc(F)cc2)C2CCN([C@@H]3COCC[C@@]3(O)c3ccccc3)CC2)cc1	Non-toxic
Cc1cc(C#Cc2cn(-c3ccc(F)cc3)c(C)n2)ccn1	Non-toxic
CN1CCN([C@@H]2CCN(C(=O)c3cc(C(F)(F)F)cc(C(F)(F)F)c3)C[C@@H]2c2ccccc2)CC1	Toxic
Cc1cc(-c2cc(-c3ccccc3C)c(C(=O)NCc3cc(C(F)(F)F)cc(C(F)(F)F)c3)cn2)ccn1	Non-toxic
O=C(c1cc(C(F)(F)F)cc(C(F)(F)F)c1)N1CC[C@@H](N2CCOCC2)[C@@H](c2ccc(Cl)cc2)C1	Toxic
CN(CC[C@H]1CC[C@H](CN2CCCCC2)CC1)C(=O)Oc1ccc(C(F)(F)F)cc1	Toxic
C[C@@H]1CNC[C@H]2Cc3ccc(Cl)nc3N21	Non-toxic
Cc1ccc2c(n1)N1[C@@H](CNC[C@H]1C)C2	Non-toxic
C[C@H](C(N)=O)N1CCc2cc(OCc3cccc(F)c3)ccc2C1	Toxic
NCc1c(N)nc(-c2ccccc2)nc1-c1ccc(Cl)cc1Cl	Toxic
COc1cc2c(cc1OC)[C@@H]1C[C@H](N)[C@@H](N3C[C@@H](C)CC3=O)CN1CC2	Non-toxic
NCC[C@H](O)C(=O)N[C@@H]1C[C@H](N)[C@@H](O[C@H]2O[C@H](CN)[C@@H](O)[C@H](O)[C@H]2O)[C@H](O)[C@H]1O[C@H]1O[C@H](CO)[C@@H](O)[C@H](N)[C@H]1O [AMIKACIN]	Non-toxic
CCCCc1oc2ccccc2c1C(=O)c1cc(I)c(OCCN(CC)CC)c(I)c1 [AMIODARONE]	Toxic
O=C(N[C@H](CO)[C@H](O)c1ccc([N+](=O)[O-])cc1)C(Cl)Cl [CHLORAMPHENICOL]	Non-toxic
CN1CCN(C(c2ccccc2)c2ccc(Cl)cc2)CC1 (centres undefined) [CHLORCYCLIZINE]	Toxic
CCN(CC)CCCC(C)Nc1ccnc2cc(Cl)ccc12 (centres undefined) [CHLOROQUINE]	Toxic

Compound	Activity
CC(C)(N)Cc1ccc(Cl)cc1 [CHLORPHENTERMINE]	Toxic
CN(C)CCCN1c2ccccc2Sc2ccc(Cl)cc21 [CHLORPROMAZINE]	Toxic
CN(C)CCCC1(c2ccc(F)cc2)OCc2cc(C#N)ccc21 (centres undefined) [CITALOPRAM]	Toxic
CN(C)CCCN1c2ccccc2CCc2ccc(Cl)cc21 [CLOMIPRAMINE]	Toxic
CN1CCN(C2=Nc3cc(Cl)ccc3Nc3ccccc32)CC1 [CLOZAPINE]	Toxic
CN1CCN(C(c2ccccc2)c2ccccc2)CC1 [CYCLIZINE]	Toxic
CN1C(=O)CN=C(c2ccccc2)c2cc(Cl)ccc21 [DIAZEPAM]	Non-toxic
CC[C@H]1OC(=O)[C@H](C)[C@@H](O[C@H]2C[C@@](C)(OC)[C@@H](O)[C@H](C)O2)[C@H](C)[C@@H](O[C@@H]2O[C@H](C)C[C@H](N(C)C)[C@H]2O)[C@](C)(O)C[C@@H](C)C(=O)[C@H](C)[C@@H](O)[C@]1(C)O [ERYTHROMYCIN]	Non-toxic
O=C(CCCN1CCC(O)(c2ccc(Cl)cc2)CC1)c1ccc(F)cc1 [HALOPERIDOL]	Toxic
OCCOCCN1CCN(C(c2ccccc2)c2ccc(Cl)cc2)CC1 (centres undefined) [HYDROXYZINE]	Toxic
CN(C)CCCN1c2ccccc2CCc2ccccc21 [IMIPRAMINE]	Toxic
CN(C)CCCn1c2c(c3ccccc31)CCCCCC2 [IPRINDOLE]	Toxic
CNCCCC12CCC(c3ccccc31)c1ccccc12 [MAPROTILINE]	Toxic
Cc1cccc(CN2CCN(C(c3ccccc3)c3ccc(Cl)cc3)CC2)c1 (centres undefined) [MECLIZINE]	Toxic
C1CCC(C(CC2CCCCN2)C2CCCCC2)CC1 (centres undefined) [PERHEXILINE]	Toxic
CCC1(c2ccccc2)C(=O)NC(=O)NC1=O [PHENOBARBITAL]	Non-toxic
CC(=O)Nc1ccc(N2CCN(CCCN(C)C)CC2)cc1 [PIPERAMIDE]	Toxic
CN(C)CCCN1c2ccccc2Sc2ccccc21 [PROMAZINE]	Toxic
CC(C)NCC(O)COc1cccc2ccccc12 (centres undefined) [PROPRANOLOL]	Toxic
CCN(CC)CCCC(C)Nc1c2ccc(Cl)cc2nc2ccc(OC)cc12 (centres undefined) [QUINACRINE]	Toxic
CS(=O)(=O)O.C[C@H](NCc1ccc(OCc2cccc(F)c2)cc1)C(N)=O [SAFINAMIDE MESYLATE]	Toxic
[H]/N=C(/N)N[C@H]1[C@H](O)[C@@H](O)[C@H](O[C@@H]2O[C@@H](C)[C@](O)(C=O)[C@H]2O[C@@H]2O[C@@H](CO)[C@H](O)[C@@H](O)[C@@H]2NC)[C@@H](N/C(N)=N\[H])[C@@H]1O [STREPTOMYCIN]	Non-toxic
CC/C(=C(\c1ccccc1)c1ccc(OCCN(C)C)cc1)c1ccccc1 [TAMOXIFEN]	Toxic
CCN(CC)CCOc1ccc2c(c1)C(=O)c1cc(OCCN(CC)CC)ccc1-2 [TILORONE]	Toxic
CCCC[C@@H]1CC(=O)[C@]2(O)O[C@@H]3[C@@H](NC)[C@@H](O)[C@@H](NC)[C@H](O)[C@H]3O[C@@H]2O1 [TROSPECTOMYCIN]	Non-toxic
CCCC(CCC)C(=O)O [VALPROIC ACID]	Non-toxic
GENTAMICIN	Non-toxic

Assay: Induction of phospholipidosis in bovine corneal fibroblasts assessed as lamellar inclusion bodies at 7.5 uM after 72 hrs by light microscopy
Set-up: species or system Bos taurus, Cornea
Conditions: cattle, corneal fibroblast
Outline: (§1)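 Primary bovine corneal fibroblasts from collagenase-treated explants, passage 2–8, grown in DMEM/10% FCS/L-glutamine/antibiotics at 37 °C, 5% CO2. Confluent cells exposed 72 h to compound at 2.5, 5.0, 7.5, 10.0, 12.5, 15.0 or 20 μM (DMSO 1% where used). Controls: medium, 1% DMSO, imipramine 10 μM, in duplicate. Cells were fixed in 1% glutaraldehyde, stained overnight with 1% tannic acid, and black intracytoplasmic inclusions scored qualitatively by light microscopy.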

Compound	Activity
CC(OCC1CC1)c1ccc2c(n1)N1[C@@H](CNC[C@H]1C)C2 (some centres undefined)	Toxic

Assay: Induction of phospholipidosis in bovine corneal fibroblasts assessed as lamellar inclusion bodies at 20 uM after 72 hrs by light microscopy
Set-up: species or system Bos taurus, Cornea
Conditions: cattle, corneal fibroblast
Outline: as §1

Compound	Activity
Cc1c(Cl)ccc2c1N1[C@H](CNC[C@H]1C)C2	Toxic
CCO[C@@H](C)c1ccc2c(n1)N1[C@@H](CNC[C@H]1C)C2.Cl	Toxic

Assay: Induction of phospholipidosis in bovine corneal fibroblasts assessed as lamellar inclusion bodies at 2.5 to 20 uM after 72 hrs by light microscopy
Set-up: species or system Bos taurus, Cornea
Conditions: cattle, corneal fibroblast
Outline: as §1

Compound	Activity
C[C@@H]1CNC[C@H]2Cc3ccc(Cl)nc3N21	Toxic
